Values joined by “and” are separate entries in the source; they are usually repeats but may differ in a detail not shown here. Equal values may be shown once.
Assays:
[1] = target: Norepinephrine transporter (Rattus norvegicus, UniProt Q9WTR4); assay: Inhibition of [3H]NE uptake by Norepinephrine transporter of rat occipital cortex synaptosomes; assay type: subcellular, Brain
In short: (§1)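 Rat parietal and occipital cortex P2 synaptosomes in ice-cold modified KRH buffer; preincubated with drug 30 min at 37 °C, then [3H]NE 8-10 nM added for 5 min. Stopped with cold Na-free glucosamine buffer, then filtered; scintillation counting. Specific uptake defined with 3 µM desipramine. Ki from IC50 using Km 54 nM. Six drug concentrations in triplicate, 2-5 experiments.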

Rattus norvegicus [2] = species: Rattus norvegicus; assay: Compound was evaluated for its ability to antagonizing norepinephrine (NE) high affinity uptake was determined using [3H]NE on synaptosomes prepared from rat occipital cortices.; assay type: functional; details: Brain; in short: as §1
Rattus norvegicus [3] = species: Rattus norvegicus; assay: Compound was evaluated for its ability to antagonizing serotonin high affinity uptake was determined using [3H]5-HT on synaptosomes prepared from rat midbrain or parietal cortices.; assay type: functional; details: Brain
[4] = target: Sodium-dependent serotonin transporter (Rattus norvegicus, UniProt P31652); assay: Inhibition of [3H]5-HT uptake by Serotonin transporter of rat midbrain or parietal synaptosomes; assay type: subcellular, Brain
Sodium-dependent serotonin transporter, sequence (P31652 whole entry): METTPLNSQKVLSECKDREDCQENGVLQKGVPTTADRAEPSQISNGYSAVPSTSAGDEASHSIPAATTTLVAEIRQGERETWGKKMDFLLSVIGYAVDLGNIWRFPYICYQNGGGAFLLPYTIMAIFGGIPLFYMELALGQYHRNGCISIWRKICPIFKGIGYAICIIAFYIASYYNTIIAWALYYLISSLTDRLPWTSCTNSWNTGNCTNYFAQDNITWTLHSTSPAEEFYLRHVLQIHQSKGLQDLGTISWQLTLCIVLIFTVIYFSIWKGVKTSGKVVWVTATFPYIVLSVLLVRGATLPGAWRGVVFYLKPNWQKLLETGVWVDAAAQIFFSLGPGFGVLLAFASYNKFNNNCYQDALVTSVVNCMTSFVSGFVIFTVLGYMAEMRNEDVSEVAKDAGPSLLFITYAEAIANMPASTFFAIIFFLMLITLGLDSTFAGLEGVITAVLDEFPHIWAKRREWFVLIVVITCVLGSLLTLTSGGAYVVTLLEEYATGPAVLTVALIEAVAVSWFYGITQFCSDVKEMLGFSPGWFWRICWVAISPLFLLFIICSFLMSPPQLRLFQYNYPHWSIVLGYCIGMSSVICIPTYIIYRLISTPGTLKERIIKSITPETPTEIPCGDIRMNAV
In short: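 Rat midbrain P2 synaptosomes in modified KRH buffer; preincubated with drug 30 min at 37 °C, then [3H]5-HT 4-5 nM for 5 min. Stopped with cold Na-free glucosamine buffer, then filtered; scintillation counting. […] Ki from IC50 using Km 53 nM. Six drug concentrations in triplicate, 2-5 experiments.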

[5] = target: Sodium-dependent dopamine transporter (Rattus norvegicus, UniProt P23977); assay: Inhibition of [3H]DA uptake by dopamine transporter of rat striata synaptosomes; assay type: subcellular, Brain
Sodium-dependent dopamine transporter, sequence (P23977 whole entry): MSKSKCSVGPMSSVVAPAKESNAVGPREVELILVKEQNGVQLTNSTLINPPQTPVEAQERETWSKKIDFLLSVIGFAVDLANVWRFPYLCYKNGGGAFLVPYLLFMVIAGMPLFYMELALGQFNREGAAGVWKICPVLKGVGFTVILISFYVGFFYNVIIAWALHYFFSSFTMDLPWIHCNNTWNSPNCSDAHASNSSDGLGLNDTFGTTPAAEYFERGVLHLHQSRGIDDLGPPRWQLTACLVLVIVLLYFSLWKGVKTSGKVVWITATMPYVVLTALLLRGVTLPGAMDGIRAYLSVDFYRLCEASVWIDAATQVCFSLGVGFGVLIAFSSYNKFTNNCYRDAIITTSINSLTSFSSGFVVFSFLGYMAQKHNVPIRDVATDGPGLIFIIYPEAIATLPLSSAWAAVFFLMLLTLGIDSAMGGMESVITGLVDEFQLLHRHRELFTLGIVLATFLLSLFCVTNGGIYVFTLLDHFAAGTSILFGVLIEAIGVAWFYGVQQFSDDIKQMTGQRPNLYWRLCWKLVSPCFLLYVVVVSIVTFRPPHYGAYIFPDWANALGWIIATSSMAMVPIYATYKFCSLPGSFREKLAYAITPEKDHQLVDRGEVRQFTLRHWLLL
In short: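 Rat striatum homogenised in 0.32 M sucrose, P2 synaptosomes resuspended in KRH buffer; preincubated with drug 30 min at 37 °C, then [3H]DA 3-5 nM final for 5 min. Stopped with cold Na-free glucosamine buffer, then filtered; scintillation counting. Six concentrations in triplicate, 2-5 experiments.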

[6] = target: Monoamine transporters; serotonin & dopamine (Rattus norvegicus) (UniProt P31652+P23977); assay: Relative affinity for dopamine over 5-HT transporters; assay type: protein assay
Monoamine transporters; serotonin & dopamine (Rattus norvegicus), sequence (P23977 whole entry, looked up): as the sequence (P23977 whole entry) above
Monoamine transporters; serotonin & dopamine (Rattus norvegicus), sequence (P31652 whole entry, looked up): as the sequence (P31652 whole entry) above
In short: (§2)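 Selectivity ratios calculated from Ki values of the rat synaptosomal [3H]DA, [3H]NE and [3H]5-HT uptake inhibition assays.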

[7] = target: Monoamine transporters; Norepinephrine & serotonin (Rattus norvegicus) (UniProt P31652+Q9WTR4); assay: Relative affinity for norepinephrine over 5-HT transporters; assay type: protein assay; in short: as §2
Rattus norvegicus [8] = species: Rattus norvegicus; assay: Compound was evaluated for its ability to inhibit the uptake of dopamine(DA) into nerve ending using [3H]DA on synaptosomes obtained from dissected rat striata.; assay type: functional; details: Brain
Rattus norvegicus [9] = species: Rattus norvegicus; assay: Compound was evaluated for its ability to antagonizing norepinephrine (NE), high affinity uptake was determined using [3H]NE on synaptosomes prepared from rat occipital cortices.; details: Brain

Norepinephrine transporter, sequence (Q9WTR4 whole entry): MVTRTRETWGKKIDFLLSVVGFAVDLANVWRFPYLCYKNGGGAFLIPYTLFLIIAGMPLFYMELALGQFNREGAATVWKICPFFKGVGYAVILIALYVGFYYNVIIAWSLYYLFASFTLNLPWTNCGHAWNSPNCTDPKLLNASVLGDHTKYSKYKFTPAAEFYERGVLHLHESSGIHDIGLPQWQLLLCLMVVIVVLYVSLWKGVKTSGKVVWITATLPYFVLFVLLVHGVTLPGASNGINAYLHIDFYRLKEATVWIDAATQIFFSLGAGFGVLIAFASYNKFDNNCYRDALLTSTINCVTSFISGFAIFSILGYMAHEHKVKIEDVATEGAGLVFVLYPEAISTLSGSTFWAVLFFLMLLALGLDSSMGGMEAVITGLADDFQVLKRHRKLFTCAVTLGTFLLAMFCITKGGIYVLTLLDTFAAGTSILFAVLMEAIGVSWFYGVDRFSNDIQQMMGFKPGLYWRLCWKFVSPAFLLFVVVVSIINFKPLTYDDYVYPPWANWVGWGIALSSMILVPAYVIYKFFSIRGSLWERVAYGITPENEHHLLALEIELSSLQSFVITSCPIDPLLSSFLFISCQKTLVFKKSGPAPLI

COC(=O)[C@@H]1CN(C)CC[C@@H]1c1ccc(-c2ccccc2)cc1 was tested, and the Ki [1] was 203 nM, the IC50 (Rattus norvegicus [2]) was 239 nM and the IC50 (Rattus norvegicus [3]) was 67 nM. It also gave a Ki [4] of 62 nM, a Ki [5] of 173 nM and a Ratio [6] of 2.8. For the same compound, the Ratio [7] was 3.3 and the IC50 (Rattus norvegicus [8]) was 184 nM.
Work on C=Cc1ccc([C@H]2CCN(C)C[C@H]2C(=O)OC)cc1 yielded a Ki [1] of 175 nM, an IC50 (Rattus norvegicus [2]) of 204 nM and an IC50 (Rattus norvegicus [3]) of 155 nM. It also gave a Ki [4] of 138 nM.
Work on COC(=O)[C@@H]1CN(C)CC[C@@H]1c1ccc2ccccc2c1 yielded a Ki [1] of 34 nM, an IC50 (Rattus norvegicus [3]) of 8.2 nM and a Ki [4] of 7.6 nM. For the same compound, the Ki [5] was 21 nM, the Ratio [6] was 2.8 and 4.5 and the IC50 (Rattus norvegicus [8]) was 23 nM.
COC(=O)[C@H]1CN(C)CC[C@@H]1c1ccc2ccccc2c1 gave a Ki [1] of 241 nM, an IC50 (Rattus norvegicus [3]) of 46 nM and a Ki [4] of 42 nM. For the same compound, the Ki [5] was 947 nM, the Ratio [6] was 22.6 and the Ratio [7] was 5.7. The IC50 (Rattus norvegicus [8]) was greater than 1000 nM.
For COC(=O)[C@H]1[C@@H](OC(=O)c2ccccc2)C[C@@H]2CC[C@H]1N2C [COCAINE], the IC50 (Rattus norvegicus [9]) was 127 nM.
COC(=O)[C@@H]1CNCC[C@H]1c1ccc2ccccc2c1 gave a Ki [1] of 30 nM, an IC50 (Rattus norvegicus [2]) of 34 nM and an IC50 (Rattus norvegicus [3]) of 3.9 nM. For the same compound, the Ki [4] was 3.5 nM, the Ki [5] was 90 nM and the Ratio [6] was 26. The Ratio [7] was 8.6 and the IC50 (Rattus norvegicus [8]) was 97 nM.
COC(=O)[C@@H]1CN(C)CC[C@H]1c1ccc2ccccc2c1 was tested, and the Ki [1] was 27 nM, the IC50 (Rattus norvegicus [3]) was 209 nM and the Ki [4] was 192 nM. It also gave a Ki [5] of 87 nM, a Ratio [6] of 0.45 and a Ratio [7] of 0.14. It also gave an IC50 (Rattus norvegicus [8]) of 94 nM.
Compound COC(=O)[C@H]1CN(C)CC[C@H]1c1ccc2ccccc2c1 has a Ki [1] of 38 nM, an IC50 (Rattus norvegicus [3]) of 13 nM and a Ki [4] of 12 nM. It also gave a Ki [5] of 271 nM, a Ratio [6] of 23 and a Ratio [7] of 3.2. The IC50 (Rattus norvegicus [8]) was 293 nM.
CCc1ccc([C@H]2CCN(C)CC2C(=O)OC)cc1 (stereo partly specified) gave a Ki [1] greater than 1100 nM, an IC50 (Rattus norvegicus [2]) greater than 1300 nM and an IC50 (Rattus norvegicus [3]) of 275 nM. For the same compound, the Ki [4] was 255 nM, the Ki [5] was greater than 1700 nM and the Ratio [6] was greater than 6. For the same compound, the Ratio [7] was greater than 4 and the IC50 (Rattus norvegicus [8]) was greater than 1800 nM.
CNCCC(Oc1ccc(C(F)(F)F)cc1)c1ccccc1 (stereo unspecified) [FLUOXETINE] was tested, and the IC50 (Rattus norvegicus [2]) was 193 nM, the IC50 (Rattus norvegicus [3]) was 8.1 nM and the IC50 (Rattus norvegicus [8]) was greater than 4500 nM.
With C#Cc1ccc([C@H]2CCN(C)C[C@H]2C(=O)OC)cc1 the Ki [1] was 364 nM, the IC50 (Rattus norvegicus [2]) was 399 nM and the IC50 (Rattus norvegicus [3]) was 189 nM. It also gave a Ki [4] of 175 nM, a Ki [5] of 187 nM and a Ratio [6] of 1.1. The Ratio [7] was 2.1 and the IC50 (Rattus norvegicus [8]) was 213 nM.
Compound COC(=O)[C@@H]1CN(C)CC[C@@H]1c1cccc2ccccc12 has a Ki [1] of 281 nM, an IC50 (Rattus norvegicus [2]) of 337 nM and an IC50 (Rattus norvegicus [3]) of 113 nM. For the same compound, the Ki [4] was 101 nM, the Ki [5] was 304 nM and the Ratio [6] was 3. It also gave a Ratio [7] of 2.8 and an IC50 (Rattus norvegicus [8]) of 326 nM.
Work on COC(=O)[C@@H]1CN(C)CC[C@@H]1c1ccc(Cl)cc1 yielded a Ki [1] of 88 nM, an IC50 (Rattus norvegicus [2]) of 101 nM and an IC50 (Rattus norvegicus [3]) of 440 nM. The Ki [4] was 391 nM, the Ki [5] was 69 nM and the Ratio [6] was 0.18. The Ratio [7] was 0.23 and the IC50 (Rattus norvegicus [8]) was 75 nM.
For C=CCc1ccc([C@H]2CCN(C)C[C@H]2C(=O)OC)cc1, the Ki [1] was greater than 1000 nM, the IC50 (Rattus norvegicus [2]) was greater than 1200 nM and the IC50 (Rattus norvegicus [3]) was 334 nM. It also gave a Ki [4] of 309 nM, a Ki [5] of 964 nM and a Ratio [6] of 3.1. For the same compound, the Ratio [7] was greater than 3.5 and the IC50 (Rattus norvegicus [8]) was greater than 1000 nM.
